≈ marks a conversion by molar mass, not a printed value. Where “and” joins values, the source holds several entries; their conditions need not be identical. Equal values may be shown once.
Legend:
[1] = system: Mammalian orthoreovirus 1; experiment: Compound was tested for antiviral activity (minimum inhibition concentration) in Vero cells reovirus type 1; format: functional
How it was run: (§1)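 Inhibition of virus-induced cytopathogenicity, scored as minimum inhibitory concentration (µg/mL) in the host cell monolayers listed: HSV-1 (KOS) and HSV-2 (G) in primary rabbit kidney cells; measles, reovirus type 1, parainfluenza type 3, Coxsackie B4 and Sindbis in Vero cells; Coxsackie and polio in HeLa cells. Minimum cytotoxic concentration taken as microscopically detectable alteration of normal cell morphology; highest concentration tested 400 µg/mL.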

Measles morbillivirus = experiment: Compound was tested for antiviral activity against measles virus in vero cells; format: functional; how it was run: as §1
Human alphaherpesvirus 2 = experiment: Compound was tested for antiviral activity against herpes simplex virus-2(G) in primary rabbit kidney cells; format: functional; how it was run: as §1
[2] = system: Vesicular stomatitis virus; experiment: Compound was tested for antiviral activity (minimum inhibition concentration) in HeLa cells vesicular stomatitis virus (VSV); format: functional
[3] = system: Vesicular stomatitis virus; experiment: Compound was tested for antiviral activity against vesicular stomatitis virus in primary rabbit kidney cells; format: functional
Coxsackievirus B4 [4] = experiment: Compound was tested for antiviral activity (minimum inhibition concentration) in HeLa cells coxsackie virus type 4; format: functional; conditions: Enterovirus B; how it was run: as §1
Vaccinia virus = experiment: Compound was tested for antiviral activity against vaccinia virus in primary rabbit kidney cells; format: functional; conditions: Orthopoxvirus vaccinia
Coxsackievirus B4 [5] = experiment: Compound was tested for antiviral activity (minimum inhibition concentration) in Vero cells coxsackie virus type B4; format: functional; conditions: Enterovirus B; how it was run: as §1
Human alphaherpesvirus 1 = experiment: Compound was tested for antiviral activity against herpes simplex virus-1(KOS) in primary rabbit kidney cells; format: functional; how it was run: as §1
Poliovirus 1 = experiment: Compound was tested for antiviral activity (minimum inhibition concentration) in HeLa cells polio virus type 1; format: functional; conditions: Enterovirus C
Human respirovirus 3 = experiment: Compound was tested for antiviral activity (minimum inhibition concentration) in Vero cells parainfluenza virus type 3; format: functional; how it was run: as §1
Sindbis virus = experiment: Compound was tested for antiviral activity (minimum inhibition concentration) in Vero cells sindbis virus; format: functional; how it was run: as §1
[6] = Coronary vasoactivity as molar potency ratio (MPR), the quotient of ED50 of adenosine by that of the test nucleoside; format: functional
How it was run: (§2)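 Dogs anesthetized with morphine-thiamylal-fluothane. MPR is ED50 of adenosine divided by ED50 of test nucleoside. Dog-to-dog variation in MPR about ±10%.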

L1210 [7] = experiment: Effect of compound on the incorporation of nucleic acid precursor into L1210 cells (cpm x 10e-3), precursors used along with compound were [14C]-Adenosine; format: functional, Mus musculus
How it was run: (§3)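 L1210 suspension cultures in RPMI 1640 with 10% horse serum, at 37 °C, preincubated 90 min with or without test compound at 1 mM. 14C-precursor (cytidine, uridine, adenosine or thymidine) then added to 0.04 µCi/mL final and incubated a further 30 min. Cells pelleted and Schmidt-Thannhauser fractionation gave acid-soluble, RNA and DNA fractions, counted by scintillation. Duplicate flasks; results as cpm ×10^-3 and % of control.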

L1210 [8] = experiment: Effect of compound on the incorporation of nucleic acid precursor into L1210 cells (cpm x 10e-3),precursors used along with compound were [14C]cytidine; format: functional, Mus musculus; how it was run: as §3
L1210 [9] = experiment: Effect of compound on the incorporation of nucleic acid precursor into L1210 cells (cpm x 10e-3), precursors used along with compound were [14C]cytidine; format: functional, Mus musculus; how it was run: as §3
L1210 [10] = experiment: Effect of compound on the incorporation of nucleic acid precursor into L1210 cells (cpm x 10e-3),precursors used along with compound were [14C]uridine; format: functional, Mus musculus; how it was run: as §3
[11] = Coronary vasoactivity (molar potency ratio (MPR), the quotient of ED50 of adenosine by that of the test nucleoside)Dog to dog variations in MPR are about +/-10%; format: functional; how it was run: as §2

SMILES | MIC [1] [µg/mL] | MIC (Measles morbillivirus) [µg/mL] | MIC (Human alphaherpesvirus 2) [µg/mL] | MIC [2] [µg/mL] | MIC [3] [µg/mL] | MIC (Coxsackievirus B4 [4]) [µg/mL] | MIC (Vaccinia virus) [µg/mL] | MIC (Coxsackievirus B4 [5]) [µg/mL] | MIC (Human alphaherpesvirus 1) [µg/mL] | MIC (Poliovirus 1) [µg/mL] | MIC (Human respirovirus 3) [µg/mL] | MIC (Sindbis virus) [µg/mL] | MPR [6] | RNA fraction (L1210 [7]) | Total uptake (L1210 [8]) | Total uptake (L1210 [9]) | Fraction (L1210 [10]) | MPR [11]
NC(=O)c1ncn([C@@H]2O[C@H](CO)[C@@H](O)[C@H]2O)n1 [RIBAVIRIN] | 100 (≈ 409 µM) | 20 (≈ 81.9 µM) | > 400 | 20 (≈ 81.9 µM) | 20 (≈ 81.9 µM) | 20 (≈ 81.9 µM) | 20 (≈ 81.9 µM) | 200 (≈ 819 µM) | > 400 | 10 (≈ 40.9 µM) | 10 (≈ 40.9 µM) | 40 (≈ 164 µM) | – | – | – | – | – | –
Nc1nnnc2c1ncn2[C@@H]1O[C@H](CO)[C@@H](O)[C@H]1O | – | – | – | – | – | – | – | – | – | – | – | – | 0.15 | – | – | – | – | –
Nc1nccn2c([C@@H]3O[C@H](CO)[C@@H](O)[C@H]3O)nnc12 | 200 (≈ 748 µM) | 200 (≈ 748 µM) | 200 (≈ 748 µM) | 150 (≈ 561 µM) | 100 (≈ 374 µM) | > 400 | 100 (≈ 374 µM) | 200 (≈ 748 µM) | > 400 | > 400 | 100 (≈ 374 µM) | 300 (≈ 1120 µM) | – | 24 and 19.8 | 50.4 | 128.8 and 161.7 | 24 | 0.0015
Nc1ncnc2c([C@@H]3O[C@H](CO)[C@@H](O)[C@H]3O)[nH]nc12 [FORMYCIN] | ≥ 40 | ≥ 40 | 4 (≈ 15 µM) | 10 (≈ 37.4 µM) | 2 (≈ 7.48 µM) | ≥ 200 | 4 (≈ 15 µM) | ≥ 40 | 4 (≈ 15 µM) | 10 (≈ 37.4 µM) | ≥ 40 | ≥ 40 | 0.043 | – | – | – | – | –
Nc1ncnc2c1nnn2[C@@H]1O[C@H](CO)[C@@H](O)[C@H]1O | – | – | – | – | – | – | – | – | – | – | – | – | 0.042 | – | – | – | – | –
Nc1ncnc2c1ccn2[C@@H]1O[C@H](CO)[C@@H](O)[C@H]1O | – | – | – | – | – | – | – | – | – | – | – | – | 0.071 | – | – | – | – | –
Nc1nccc2c1ncn2[C@@H]1O[C@H](CO)[C@@H](O)[C@H]1O | 4 (≈ 15 µM) | 40 (≈ 150 µM) | 10 (≈ 37.6 µM) | 10 (≈ 37.6 µM) | 7 (≈ 26.3 µM) | 40 (≈ 150 µM) | 7 (≈ 26.3 µM) | 4 (≈ 15 µM) | 40 (≈ 150 µM) | 40 (≈ 150 µM) | 2 (≈ 7.51 µM) | 40 (≈ 150 µM) | – | – | – | – | – | –
